ERAP1 HTS inh = ERAP1 (human) enzyme inhibition; recombinant ERAP1, Leu-AMC fluorescence, 60 min; inhibition, % at 10.7 µM; AID 652197; Q9NZ08; hit rate 0.15% among 340,000;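 active means mean replicate inhibition of at least 30%, or all replicates individually reaching that 30% level; inactive means mean below 30% and not every replicate reaching it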
S100A4 inh HTS = blocks human S100A4 binding to myosin IIA peptide | P26447 | S100A4/TAMRA-MyoIIA peptide fluorescence polarization | inhibition, % at 10.7 µM | hit rate 0.14% among 360,000;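 active means mean inhibition of at least 70% across replicates, with every replicate also reaching that level; inconclusive means mean inhibition reaches 70% but some replicates fall short; inactive means mean inhibition below 70%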
Target sequence (P26447 whole entry, looked up): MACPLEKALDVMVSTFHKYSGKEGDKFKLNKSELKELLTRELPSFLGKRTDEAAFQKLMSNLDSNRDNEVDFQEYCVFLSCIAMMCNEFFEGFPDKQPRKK
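Compound dosing: one dose per compound; test system: human S100A4 monomer with TAMRA-labelled myosin IIA peptide; probe or stimulus: TAMRA-labelled myosin IIA heavy-chain peptide probe, 5 nM; medium: HEPES buffer with Ca2+, pH 7.2; schedule: 5 min incubation before reading; benchmarks: neutral control DMSO, positive control TFP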
PDI inh = blocks human protein disulfide isomerase activity | P07237 | inhibition, % at 10 µM | PDI insulin aggregation turbidity, A650, 90 min | hit rate 0.052% among 350,000;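 active means mean inhibition across replicates of 30% or more, whatever share of single replicates reach that level; inconclusive means mean inhibition below 30% while every single replicate reaches 30%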
ERp5 inh = inhibitors of human ERp5; Q15084; ERp5 insulin aggregation, absorbance 650 nm, 90 min; inhibition, % at 9.99 µM; hit rate 0.05% among 350,000;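 active means mean replicate inhibition above about 25%, with every replicate also reaching it, limit read from the data, passing the limit was not always enough; inconclusive means only one of those two criteria met; inactive means neither criterion met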
FGF22 binding = FGF22 (human) thermal shift binding; recombinant FGF22 thermal shift, SYPRO orange fluorescence; percent of sucrose octasulfate shift, DMSO zero; Q9HCT0; activity (Tm shift, normalised), % at 9.99 µM; AID 651658; hit rate 1.5% among 340,000;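 active means mean Tm shift, scaled 0 neutral to 100 positive control, at about 1.3% or above, every replicate too, limit read from the data; inconclusive means no clear call, values can overlap the other calls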
Target sequence (Q9HCT0 whole entry, looked up): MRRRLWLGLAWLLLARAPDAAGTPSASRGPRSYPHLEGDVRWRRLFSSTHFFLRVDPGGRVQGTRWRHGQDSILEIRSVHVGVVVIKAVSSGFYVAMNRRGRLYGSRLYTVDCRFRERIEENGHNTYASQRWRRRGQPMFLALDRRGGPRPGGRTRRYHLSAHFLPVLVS
Numbers stand for hits; ! = a repeat was not active. Many of the other results were omitted from the sample, so hits are more common in it than they were.

Screening CCS(=O)(=O)c1nc(S(=O)(=O)c2ccc(Cl)cc2)c(N2CCC3(CC2)OCCO3)s1 returned ERAP1 HTS inh inactive, S100A4 inh HTS inactive, PDI inh inactive, ERp5 inh inactive and FGF22 binding 43.2.
Screening O=C(c1cc2cc(Br)ccc2s1)N1CCOCC1 returned ERAP1 HTS inh inactive, S100A4 inh HTS inactive, PDI inh inactive, ERp5 inh inactive and FGF22 binding 43.0.
For CC(=O)c1cccc(CN2CCN(CC(C)C)C(CCO)C2)c1 (configuration not stated) the results were PDI inh inactive.
For CCC(=O)N1[C@H](CO)[C@@H](c2ccc(-c3ccc(F)cc3)cc2)[C@@H]1CN(C)C(C)=O the results were ERAP1 HTS inh inactive, S100A4 inh HTS inactive, ERp5 inh inactive and FGF22 binding inactive.
For COc1ccc(C)cc1Nc1n[n+](-c2ccccc2)c(-c2ccc(C(=O)O)cc2)s1 the results were ERAP1 HTS inh inactive, S100A4 inh HTS inactive, PDI inh inactive, ERp5 inh inactive and FGF22 binding 44.
Screening C=CCNC(=O)[C@H]1[C@@H]2C(=O)O[C@@H](c3ccccc3)[C@@H](c3ccccc3)N2[C@@H](c2ccc(O)cc2)[C@]12C(=O)N(C(=O)OCCOC)c1ccc(C#Cc3ccc(OC)cc3)cc12 returned ERAP1 HTS inh inactive, S100A4 inh HTS inactive, ERp5 inh inactive and FGF22 binding inactive.
For O=[N+]([O-])c1ccc(Oc2ccc(/C=N/O)cc2)nc1 the results were ERAP1 HTS inh inactive, S100A4 inh HTS inactive, PDI inh inactive, ERp5 inh inactive and FGF22 binding 42.9.
Screening O=C(CN1CCN(S(=O)(=O)c2ccccc2)CC1)Nc1ccc(N2CCOCC2)cc1 returned PDI inh inactive.
C[C@H](CO)N1C[C@H](C)[C@H](CN(C)S(=O)(=O)c2ccc(F)cc2)Oc2ccc(NS(=O)(=O)c3cn(C)cn3)cc2CC1=O was read as ERAP1 HTS inh inactive, S100A4 inh HTS inactive, ERp5 inh inactive and FGF22 binding inactive.
For COCCOC(=O)c1c(NC(=O)CN2c3ccccc3CC2C)sc(C(N)=O)c1C (configuration not stated) the results were ERAP1 HTS inh inactive, S100A4 inh HTS inactive, PDI inh inactive, ERp5 inh inactive and FGF22 binding inactive.
For O=C(Nc1ccccc1F)Nc1ccccc1F the results were ERAP1 HTS inh inactive, S100A4 inh HTS inactive, PDI inh inactive, ERp5 inh inactive and FGF22 binding 44.
For CCc1cc2c(SCC(=O)O)ncnc2s1 the results were ERAP1 HTS inh inactive, S100A4 inh HTS inactive, PDI inh inactive, ERp5 inh inactive and FGF22 binding inactive.
For CCCCCCC12Cc3cc(OC)c(OC)cc3C(O1)C1=C(O2)C(C)(C)CCC1=O (configuration not stated) the results were ERAP1 HTS inh inactive, S100A4 inh HTS inactive, ERp5 inh inactive and FGF22 binding 43.
Screening O=C(C1CCOCC1)N1C[C@H]2[C@@H](c3ccccc31)[C@@H](CO)N2Cc1ccc(Cl)cc1 returned ERAP1 HTS inh inactive, S100A4 inh HTS inactive, ERp5 inh inactive and FGF22 binding inactive.
Screening CCCNC(=O)N1[C@@H]2c3ccc(-c4ccccc4OC)c(=O)n3C[C@@H]2[C@@H](CO)[C@@H]1C(=O)NC1CCC1 returned ERAP1 HTS inh inactive, S100A4 inh HTS 115.6, ERp5 inh inactive and FGF22 binding inactive.
Screening COc1cc(/C=C/C(=O)O)ccc1S(=O)(=O)N1CCCc2ccccc21 returned ERAP1 HTS inh inactive, S100A4 inh HTS inactive, PDI inh inactive, ERp5 inh inactive and FGF22 binding 43.
Screening CCCCn1c(N)c(N(CC)C(=O)c2cc(S(=O)(=O)N3CCCCCC3)ccc2OC)c(=O)[nH]c1=O returned ERAP1 HTS inh inactive, S100A4 inh HTS inactive, PDI inh inactive, ERp5 inh inactive and FGF22 binding inactive.
Cc1ccc(C)n1-c1ccc(-c2ccn[nH]2)cc1 was read as ERAP1 HTS inh inactive, S100A4 inh HTS inactive, PDI inh inactive, ERp5 inh inactive and FGF22 binding 42.9.
For O=C(COC(=O)c1cccs1)NCc1ccccc1 the results were ERAP1 HTS inh inactive, S100A4 inh HTS inactive, PDI inh inactive and ERp5 inh inactive.
Screening CO[C@H]1CN(C)C(=O)c2cc(NC(=O)NC3CCCCC3)ccc2OC[C@@H](C)N(CC2CC2)C[C@H]1C returned ERAP1 HTS inh inactive, S100A4 inh HTS inactive, ERp5 inh inactive and FGF22 binding inactive.
For COc1ccc(CN(C)C[C@H]2Oc3ccc(NS(=O)(=O)c4ccccc4)cc3CC(=O)N([C@@H](C)CO)C[C@@H]2C)cc1 the results were ERAP1 HTS inh inactive, S100A4 inh HTS inactive, ERp5 inh inactive and FGF22 binding inactive.
For Cc1oc(-c2ccccc2Cl)nc1CN1CCCCC1c1cccnc1 (configuration not stated) the results were ERAP1 HTS inh inactive, S100A4 inh HTS inactive, PDI inh inactive, ERp5 inh inactive and FGF22 binding 43.
`Cc1cc(/C=C2/NC(=O)NC2=O)c(C)n1-c1ccc(N2CCOCC2)cc1` gave ERAP1 HTS inh inactive, S100A4 inh HTS inactive, PDI inh inactive, ERp5 inh inactive and FGF22 binding 43.
For COc1cc(/C=C2/C(=N)N3C(=NC2=O)SN=C3S(C)(=O)=O)ccc1OS(=O)(=O)c1ccc(C)cc1 the results were ERAP1 HTS inh inactive, S100A4 inh HTS inactive, PDI inh inactive and ERp5 inh inactive.
For Cc1c(Cc2c(Cl)cccc2Cl)c(=O)ccn1C(C)c1ccccc1 (configuration not stated) the results were PDI inh inactive.
`COc1ccc(CNC(=O)C2(C)Cc3ccccc3C(=O)O2)cc1` (configuration not stated) gave ERAP1 HTS inh inactive, S100A4 inh HTS inactive, PDI inh inactive, ERp5 inh inactive and FGF22 binding 44.
For CCCCNC(=O)C[C@@H]1C[C@@]2(C(=O)OC)CC(C)(C)CC=C2N(CCc2ccc(OC)c(OC)c2)C1=O the results were ERAP1 HTS inh inactive, S100A4 inh HTS inactive, ERp5 inh inactive and FGF22 binding 40.
For Fc1cccc(NC(=S)NCCc2ccccc2)c1 the results were ERAP1 HTS inh inactive, S100A4 inh HTS inactive, PDI inh inactive, ERp5 inh inactive and FGF22 binding 1.7.
`CCn1c(CNC(=O)c2ccco2)nnc1SCC(=O)c1ccc(F)cc1` gave ERAP1 HTS inh inactive, S100A4 inh HTS inactive, PDI inh inactive, ERp5 inh inactive and FGF22 binding inactive.
For C[C@H]1CN([C@@H](C)CO)C(=O)c2cc(NC(=O)CCCN(C)C)ccc2O[C@H]1CN(C)Cc1ccc(Oc2ccccc2)cc1 the results were ERAP1 HTS inh inactive, S100A4 inh HTS inactive and ERp5 inh inactive.

Screening results as filed in PubChem.
